In ChEMBL document CHEMBL1124988, “Synthesis and antimicrobial and cytotoxic activities of pyrrole-containing analogues of trichostatin A” (J Med Chem, 1990):
Values after ≈ are worked out from the molar mass of the structure shown.

Key:
[1] = Toxic dose that reduced by 50% the number of cells with respect to untreated controls.; type: toxicity, cell-based; conditions: chlorocebus sabaeus, Vero cells; read-out: TD50 (the source's name)
Procedure, shortened: (§1)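 Exponentially growing Vero cells were exposed to a range of compound concentrations for three cell cycles (3 days) at 37 °C in 5% CO2. Viable cells were counted by hemocytometer in duplicate samples. MNTD is the highest concentration still allowing exponential growth. TD50 is the concentration halving cell number versus untreated controls.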

[2] = test system: African swine fever virus; assay: Effective dose required for antiviral activity against ASFV virus; type: functional; conditions: read-out: ED50 (the source's name)
Vero = assay: Maximum nontoxic dose that allow exponential cell growth for three cell cycles; type: functional, Chlorocebus sabaeus; procedure, shortened: as §1
unidentified adenovirus = assay: Effective dose required for antiviral activity against adeno virus; type: functional; conditions: read-out: ED50 (the source's name)
Procedure, shortened: (§2)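 Plaque-reduction assay in Vero cells. Dose-response lines were drawn by linear regression, and ED50 is the concentration giving 50% fewer plaques than untreated, virus-infected controls.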

Vaccinia virus = assay: Effective dose required for antiviral activity against Vaccinia virus; type: functional; conditions: Orthopoxvirus vaccinia; read-out: ED50 (the source's name)
Human alphaherpesvirus 1 = assay: Effective dose required for antiviral activity against HSV-1 virus; type: functional; conditions: read-out: ED50 (the source's name); procedure, shortened: as §2
[3] = test system: Vesicular stomatitis virus; assay: Effective dose required for antiviral activity against VSV virus; type: functional; conditions: read-out: ED50 (the source's name)

## Cn1cc(C(=O)c2ccc(Cl)cc2)cc1/C=C/C(=O)O
[1]
  CC50: 125 mg/L (≈ 431 µM)
[2]
  EC50: > 250 mg/L
Vero
  MNTD: 30 µg/mL
Unidentified adenovirus
  EC50: > 500 mg/L
Vaccinia virus
  EC50: 100 mg/L (≈ 345 µM)
Human alphaherpesvirus 1
  EC50: 500 mg/L (≈ 1730 µM)
[3]
  EC50: 250 mg/L (≈ 863 µM)

## Cn1cc(C(=O)c2ccccc2)cc1/C=C/C(=O)NO
[1]
  CC50: 30 mg/L (≈ 111 µM)
[2]
  EC50: > 30 mg/L
Vero
  MNTD: 15 µg/mL
Unidentified adenovirus
  EC50: > 30 mg/L
Vaccinia virus
  EC50: > 30 mg/L
Human alphaherpesvirus 1
  EC50: > 30 mg/L
[3]
  EC50: > 30 mg/L

## Cc1ccc(C(=O)c2ccn(/C=C/C(=O)O)c2)cc1
[1]
  CC50: 125 mg/L (≈ 490 µM)
[2]
  EC50: 8 mg/L (≈ 31.3 µM)
Vero
  MNTD: 30 µg/mL
Unidentified adenovirus
  EC50: 60 mg/L (≈ 235 µM)
Vaccinia virus
  EC50: 100 mg/L (≈ 392 µM)
Human alphaherpesvirus 1
  EC50: 100 mg/L (≈ 392 µM)
[3]
  EC50: > 125 mg/L

## CCOC(=O)/C=C/c1cc(C(=O)c2ccc(OC)cc2)cn1C
[1]
  CC50: 15 mg/L (≈ 47.9 µM)
[2]
  EC50: 8 mg/L (≈ 25.5 µM)
Vero
  MNTD: 8 µg/mL
Unidentified adenovirus
  EC50: 4 mg/L (≈ 12.8 µM)
Vaccinia virus
  EC50: 20 mg/L (≈ 63.8 µM)
Human alphaherpesvirus 1
  EC50: 15 mg/L (≈ 47.9 µM)
[3]
  EC50: 15 mg/L (≈ 47.9 µM)

## Cn1cc(C(=O)c2ccc([N+](=O)[O-])cc2)cc1/C=C/C(=O)O
[1]
  CC50: 60 mg/L (≈ 200 µM)
[2]
  EC50: 50 mg/L (≈ 167 µM)
Vero
  MNTD: 15 µg/mL
Unidentified adenovirus
  EC50: 50 mg/L (≈ 167 µM)
Vaccinia virus
  EC50: 15 mg/L (≈ 50 µM)
Human alphaherpesvirus 1
  EC50: 50 mg/L (≈ 167 µM)
[3]
  EC50: > 100 mg/L

## CN(C)c1ccc(C(=O)c2cc(/C=C/C(=O)O)n(C)c2)cc1
[1]
  CC50: > 250 mg/L
[2]
  EC50: > 250 mg/L
Vero
  MNTD: 125 µg/mL
Unidentified adenovirus
  EC50: 125 mg/L (≈ 419 µM)
Vaccinia virus
  EC50: > 250 mg/L
Human alphaherpesvirus 1
  EC50: > 250 mg/L
[3]
  EC50: > 500 mg/L

## Nc1nc2c(ncn2COCCO)c(=O)[nH]1 [ACYCLOVIR]
[1]
  CC50: 240 mg/L (≈ 1070 µM)
[2]
  EC50: 40 mg/L (≈ 178 µM)
Vero
  MNTD: 40 µg/mL
Vaccinia virus
  EC50: > 110 mg/L
Human alphaherpesvirus 1
  EC50: 0.02 mg/L (≈ 0.0888 µM)
[3]
  EC50: > 40 mg/L

## Cn1cc(C(=O)c2ccc(-n3ccnc3)cc2)cc1/C=C/C(=O)O
[1]
  CC50: > 250 mg/L
[2]
  EC50: 250 mg/L (≈ 778 µM)
Vero
  MNTD: 125 µg/mL
Unidentified adenovirus
  EC50: 250 mg/L (≈ 778 µM)
Vaccinia virus
  EC50: > 250 mg/L
Human alphaherpesvirus 1
  EC50: > 250 mg/L
[3]
  EC50: 250 mg/L (≈ 778 µM)

## Cn1cc(C(=O)c2ccc(F)cc2)cc1/C=C/C(=O)NO
[1]
  CC50: 15 mg/L (≈ 52 µM)
[2]
  EC50: 12 mg/L (≈ 41.6 µM)
Vero
  MNTD: 8 µg/mL
Unidentified adenovirus
  EC50: > 50 mg/L
Vaccinia virus
  EC50: 15 mg/L (≈ 52 µM)
Human alphaherpesvirus 1
  EC50: 10 mg/L (≈ 34.7 µM)
[3]
  EC50: > 50 mg/L

## Cn1cc(C(=O)c2ccc([N+](=O)[O-])cc2)cc1/C=C/C(=O)NO
[1]
  CC50: 30 mg/L (≈ 95.2 µM)
[2]
  EC50: 25 mg/L (≈ 79.3 µM)
Vero
  MNTD: 15 µg/mL
Unidentified adenovirus
  EC50: 25 mg/L (≈ 79.3 µM)
Vaccinia virus
  EC50: 15 mg/L (≈ 47.6 µM)
Human alphaherpesvirus 1
  EC50: 15 mg/L (≈ 47.6 µM)
[3]
  EC50: > 50 mg/L

## CCOC(=O)/C=C/c1cc(C(=O)c2ccc(N(C)C)cc2)cn1C
[1]
  CC50: 4 mg/L (≈ 12.3 µM)
[2]
  EC50: 8 mg/L (≈ 24.5 µM)
Vero
  MNTD: 2 µg/mL
Unidentified adenovirus
  EC50: 15 mg/L (≈ 46 µM)
Vaccinia virus
  EC50: 15 mg/L (≈ 46 µM)
Human alphaherpesvirus 1
  EC50: 15 mg/L (≈ 46 µM)
[3]
  EC50: 8 mg/L (≈ 24.5 µM)

## CCOC(=O)/C=C/c1cc(C(=O)c2ccc(Cl)cc2)cn1C
[1]
  CC50: 500 mg/L (≈ 1570 µM)
[2]
  EC50: > 500 mg/L
Vero
  MNTD: 250 µg/mL
Unidentified adenovirus
  EC50: 30 mg/L (≈ 94.4 µM)
Vaccinia virus
  EC50: 500 mg/L (≈ 1570 µM)
Human alphaherpesvirus 1
  EC50: 350 mg/L (≈ 1100 µM)
[3]
  EC50: > 1000 mg/L

## Cn1cc(C(=O)c2ccc(F)cc2)cc1/C=C/C(=O)O
[1]
  CC50: 60 mg/L (≈ 220 µM)
[2]
  EC50: 30 mg/L (≈ 110 µM)
Vero
  MNTD: 15 µg/mL
Unidentified adenovirus
  EC50: 50 mg/L (≈ 183 µM)
Vaccinia virus
  EC50: 100 mg/L (≈ 366 µM)
Human alphaherpesvirus 1
  EC50: 60 mg/L (≈ 220 µM)
[3]
  EC50: > 50 mg/L

## CCOC(=O)/C=C/c1cc(C(=O)c2ccccc2)cn1C
[1]
  CC50: 4 mg/L (≈ 14.1 µM)
[2]
  EC50: 30 mg/L (≈ 106 µM)
Vero
  MNTD: 2 µg/mL
Unidentified adenovirus
  EC50: 30 mg/L (≈ 106 µM)
Vaccinia virus
  EC50: 30 mg/L (≈ 106 µM)
Human alphaherpesvirus 1
  EC50: 30 mg/L (≈ 106 µM)
[3]
  EC50: 30 mg/L (≈ 106 µM)

## CCOC(=O)/C=C/c1cc(C(=O)c2ccc([N+](=O)[O-])cc2)cn1C
[1]
  CC50: 8 mg/L (≈ 24.4 µM)
[2]
  EC50: 60 mg/L (≈ 183 µM)
Vero
  MNTD: 2 µg/mL
Vaccinia virus
  EC50: 60 mg/L (≈ 183 µM)
Human alphaherpesvirus 1
  EC50: 125 mg/L (≈ 381 µM)

## Cn1cc(C(=O)c2ccc(Cl)cc2)cc1/C=C/C(=O)NO
[1]
  CC50: 30 mg/L (≈ 98.4 µM)
[2]
  EC50: 20 mg/L (≈ 65.6 µM)
Vero
  MNTD: 15 µg/mL
Unidentified adenovirus
  EC50: 15 mg/L (≈ 49.2 µM)
Vaccinia virus
  EC50: 30 mg/L (≈ 98.4 µM)
Human alphaherpesvirus 1
  EC50: 30 mg/L (≈ 98.4 µM)
[3]
  EC50: > 30 mg/L

## CCOC(=O)/C=C/c1cc(C(=O)c2ccc(F)cc2)cn1C
[1]
  CC50: 15 mg/L (≈ 49.8 µM)
[2]
  EC50: 10 mg/L (≈ 33.2 µM)
Vero
  MNTD: 4 µg/mL
Unidentified adenovirus
  EC50: 50 mg/L (≈ 166 µM)
Vaccinia virus
  EC50: 10 mg/L (≈ 33.2 µM)
Human alphaherpesvirus 1
  EC50: 10 mg/L (≈ 33.2 µM)
[3]
  EC50: 50 mg/L (≈ 166 µM)

## COc1ccc(C(=O)c2cc(/C=C/C(=O)O)n(C)c2)cc1
[1]
  CC50: > 500 mg/L
[2]
  EC50: 350 mg/L (≈ 1230 µM)
Vero
  MNTD: 500 µg/mL
Unidentified adenovirus
  EC50: 250 mg/L (≈ 876 µM)
Vaccinia virus
  EC50: 500 mg/L (≈ 1750 µM)
Human alphaherpesvirus 1
  EC50: > 500 mg/L
[3]
  EC50: 1000 mg/L (≈ 3510 µM)

## Cn1cc(C(=O)c2ccccc2)cc1/C=C/C(=O)O
[1]
  CC50: > 250 mg/L
[2]
  EC50: 250 mg/L (≈ 979 µM)
Vero
  MNTD: 250 µg/mL
Unidentified adenovirus
  EC50: 250 mg/L (≈ 979 µM)
Vaccinia virus
  EC50: > 500 mg/L
Human alphaherpesvirus 1
  EC50: > 500 mg/L
[3]
  EC50: 500 mg/L (≈ 1960 µM)

## Cn1cc(C(=O)c2ccc(N)cc2)cc1/C=C/C(=O)O
[1]
  CC50: > 1000 mg/L
[2]
  EC50: 250 mg/L (≈ 925 µM)
Vero
  MNTD: >1000 µg/mL
Unidentified adenovirus
  EC50: 1000 mg/L (≈ 3700 µM)
Vaccinia virus
  EC50: 1000 mg/L (≈ 3700 µM)
Human alphaherpesvirus 1
  EC50: > 1000 mg/L
[3]
  EC50: > 1000 mg/L

## CCOC(=O)/C=C/c1cc(C(=O)c2ccc(-n3ccnc3)cc2)cn1C
[1]
  CC50: 30 mg/L (≈ 85.9 µM)
[2]
  EC50: 30 mg/L (≈ 85.9 µM)
Vero
  MNTD: 15 µg/mL
Unidentified adenovirus
  EC50: 15 mg/L (≈ 42.9 µM)
Vaccinia virus
  EC50: > 500 mg/L
Human alphaherpesvirus 1
  EC50: 500 mg/L (≈ 1430 µM)
[3]
  EC50: 500 mg/L (≈ 1430 µM)

## Nc1ncnc2c1ncn2[C@@H]1O[C@H](CO)[C@@H](O)[C@@H]1O [VIDARABINE]
[1]
  CC50: 10 mg/L (≈ 37.4 µM)
[2]
  EC50: 40 mg/L (≈ 150 µM)
Vero
  MNTD: 6 µg/mL
Vaccinia virus
  EC50: 16 mg/L (≈ 59.9 µM)
Human alphaherpesvirus 1
  EC50: 10 mg/L (≈ 37.4 µM)
[3]
  EC50: > 10 mg/L
